Assay results: ChEMBL document CHEMBL1123564, “C-terminal deletions in agonistic and antagonistic analogues of vasopressin that improve their specificities for antidiuretic (V2) and vasopressor (V1) receptors” (J Med Chem, 1987)

Assays:
[1] = organism: Rattus norvegicus; assay: Compound was tested for antidiuretic activity in rats under ethanol anesthesia; assay type: functional, Urine
Summary of the method: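 Rats under ethanol anesthesia were given antidiuretic agonist assays against the USP posterior pituitary reference standard. Activity is expressed in units/mg.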

[2] = organism: Rattus norvegicus; assay: Antivasopressor activity in phenoxybenzamine treated rats under urethane anesthesia was determined; Agonistic activity was observed; assay type: functional

N=C(N)NCCC[C@H](NC(=O)[C@@H]1CCCN1C(=O)[C@@H]1CSSC[C@H](N)C(=O)N[C@@H](Cc2ccc(O)cc2)C(=O)N[C@@H](Cc2ccccc2)C(=O)N[C@@H](CCC(N)=O)C(=O)N[C@@H](CC(N)=O)C(=O)N1)C(=O)NCC(N)=O [VASOPRESSIN]
Antidiuretic activity [1]: 330 U/mg | vasopressor activity [2]: 382 units/mg
